# Screens from PubChem BioAssay.
# NPY Y2 blocker: NPY-Y2 receptor antagonists, primary screen, cell-based; Neuropeptide Y receptor type 2 (Homo sapiens), P49146; NPY-Y2 expressing cells, antagonist mode; inhibition, % at 2.7 µM; 140,000 compounds, 0.99% hits; in the data active means inhibition above about 17%;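 further: 0% = vehicle with agonist challenge and 100% = reference antagonist with challenge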
# NPY-Y1 PAM-ag: NPY-Y1 receptor potentiators or agonists, primary screen, cell-based; AID 1304, 2008; Neuropeptide Y receptor type 1 (Homo sapiens), P25929; 220,000 compounds, 0.37% hits; NPY-Y1 expressing cells, potentiator/agonist activation; activation, % at 3.6 µM; in the data active means activation above about 33%, passing the limit was not always enough;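 further: cells stimulated with NPY at EC10 then isoproterenol at EC100; 0% = low agonist plus stimulus and 100% = saturating agonist plus stimulus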
# Target sequence (P25929 whole entry, looked up): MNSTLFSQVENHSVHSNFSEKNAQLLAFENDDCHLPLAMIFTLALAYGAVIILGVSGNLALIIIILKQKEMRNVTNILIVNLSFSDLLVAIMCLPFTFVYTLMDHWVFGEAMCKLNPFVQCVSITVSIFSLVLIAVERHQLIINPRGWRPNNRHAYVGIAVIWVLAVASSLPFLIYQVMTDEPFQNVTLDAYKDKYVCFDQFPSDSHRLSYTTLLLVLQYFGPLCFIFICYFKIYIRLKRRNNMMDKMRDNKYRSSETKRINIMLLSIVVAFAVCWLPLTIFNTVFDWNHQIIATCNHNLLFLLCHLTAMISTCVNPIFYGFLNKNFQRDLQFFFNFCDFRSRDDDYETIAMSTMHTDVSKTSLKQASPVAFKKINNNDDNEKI
# NPY Y1 blocker: NPY-Y1 receptor antagonists, primary screen, cell-based; 200,000 compounds, 1% hits; inhibition, % at 3.6 µM; AID 1040, 2008; HEK293-CNG Y1 cells, membrane potential fluorescence; NPY at EC95, then isoproterenol; Neuropeptide Y receptor type 1 (Homo sapiens), P25929;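 active means inhibition above the campaign mean inhibition of all tested compounds plus 3 SD, cut at about 20% in these data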;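 further: 0% = DMSO wells given NPY plus isoproterenol and 100% = isoproterenol alone without NPY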
#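 Test system – HEK293 Y1/CNG channel cell line · Also added – NPY agonist 25 nM, then isoproterenol 1 µM plus Ro 20-1724 25 µM · Compound dosing – one concentration, 3.6 µM, in 0.4% DMSO · Schedule – compound incubation 1 h at room temperature, readout 45 min post-stimulation · Technique – fluorescence, membrane potential probe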
# NPY2 pot ag: NPY-Y2 potentiators or agonists, primary screen, cell-based | Neuropeptide Y receptor type 2 (Homo sapiens), P49146 | cells expressing NPY-Y2, potentiator/agonist read-out | activation, % at 3.6 µM | 220,000 compounds, 0.45% hits | AID 1359, 2008; in the data active means activation above about 27%;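 further: cells stimulated with NPY near EC25 plus isoproterenol at EC100; 0% = vehicle plus submaximal agonist and 100% = vehicle plus saturating agonist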
# NPY-Y1 antag ct: NPY-Y1 receptor antagonists, selectivity check, counter-screen for NPY-Y2 antagonist project, cell-based | AID 1256, 2008 | inhibition, % at 3.6 µM | shares compounds with NPY Y2 blocker | 710 compounds, 19% hits | cell-based NPY-Y1 antagonism counterscreen;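 further: cells challenged with NPY then isoproterenol with cAMP sensed through a CNG channel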
# NPY-Y2 ant conf: NPY-Y2 receptor antagonists, retest of hits, confirmation, HEK293-CNG cells, membrane potential fluorescence, triplicate; shares compounds with NPY Y2 blocker; HEK293 NPY-Y2 CNG channel; inhibition, % at 2.8 µM; 710 compounds, 32% hits; AID 1257, 2008;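 active means mean inhibition of triplicate wells above the hit cutoff set in the primary screen, cut at about 17% in these data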;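 further: 0% = DMSO with NPY challenge and 100% = BIIE0246 high control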
# NPY1 antag conf: NPY-Y1 receptor antagonists, retest of hits, confirmation, HEK293-CNG cells, membrane potential fluorescence, triplicate; cAMP; NPY challenge against isoproterenol-raised cAMP; 1,200 compounds, 21% hits; inhibition, % at 3.6 µM; shares compounds with NPY Y1 blocker; AID 1254, 2008;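 further: 0% = vehicle with agonist plus stimulus and 100% = stimulus alone without agonist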
# NPY-Y2 antag ct: NPY-Y2 receptor antagonists, selectivity check, confirmation, counter-screen for NPY-Y1 antagonist project, HEK293-CNG cells, membrane potential fluorescence, triplicate | antagonism; cells given NPY, then isoproterenol | AID 1255, 2008 | inhibition, % at 3.6 µM | 1,200 compounds, 28% hits | shares compounds with NPY Y1 blocker; in the data active means inhibition above about 17%;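 further: 0% = DMSO with agonist challenge and 100% = reference antagonist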
# An asterisk follows results filed as active; . = no result shown. Compounds with a hit are over-represented: about 1.8% of the library has one in this group of screens. Unless noted, no stated cut-off is given here; in the data, active means inhibition above about 20%; inactive means the rest.
SMILES,NPY Y2 blocker,NPY-Y1 PAM-ag,NPY Y1 blocker,NPY2 pot ag,NPY1 antag conf,NPY-Y2 antag ct,others
CSc1ccc(-c2nc3cnccn3c2Nc2ccc3c(c2)OCO3)cc1,12,13,28*,17,16,5,
CC(C)C1N(C(=O)CN2CCCCC2)CCN1S(=O)(=O)c1ccccc1 (stereo not given),.,-5,4,-3,.,.,
N=c1n(CCN2CCCC2)c2ccccc2n1CC(O)c1ccc(Cl)c(Cl)c1 (stereo not given),.,-33,43*,-28,16,29*,
CCCCN(C)C(=O)Cc1c(OC)ccc2cc(Br)ccc12,14,-16,21*,6,16,8,
O=C(Nc1ccc(S(=O)(=O)N2CCOCC2)cc1)c1cccnc1,.,1,.,0,.,.,
CC(=O)N1CCN(c2ccc(NC(=O)c3ccc(N4CCCC4)c([N+](=O)[O-])c3)cc2Cl)CC1,1,-9,0,-18,.,.,
CCOc1cc(CNCCCN2CCOCC2)cc(Br)c1OCC(=O)Nc1cccc(C(F)(F)F)c1,12,-43,27*,-29,17,24*,
COc1cc(/C=N/NC(=O)C(Cc2c[nH]c3ccccc23)NC(=O)OCC(C)C)cc([N+](=O)[O-])c1O (stereo not given),-2,-6,7,0,.,.,
Cc1oc(-c2ccc(Cl)cc2)nc1CN1CCC(C(=O)NCCCN2CCOCC2)CC1,7,-38,23*,3,4,8,
O=[N+]([O-])c1cccc(-c2noc(COc3ccccc3)n2)c1,.,-18,25*,-2,4,6,
CCCn1c(C(=O)OC)cc2c1ccn2-c1ccc(F)cc1,9,-18,55*,-16,18,16,
Clc1ccc(OCCn2c(-c3ccco3)nc3ccccc32)cc1,31*,-44,19,-25,.,.,NPY-Y1 antag ct=32*;NPY-Y2 ant conf=12
OCCN1CCN(CC(O)COc2ccc(C34CC5CC(CC(C5)C3)C4)cc2)CC1 (stereo not given),.,-50,12,-42,.,.,
Cc1ccc(-n2cc(CN3CCN(Cc4nccn4C)CC3)c(-c3ccc(F)cc3)n2)cc1,.,-29,31*,-26,16,19*,
CCCCc1ccc(NC(=O)c2ccc(N(C)S(C)(=O)=O)cc2)cc1,.,-23,.,-12,.,.,
COc1cccc(OCc2nc3ncc(Br)cc3[nH]2)c1,4,-50,24*,-23,4,15,
COc1ccc(Cn2c(-c3ccc(OC)cc3)nc3ccccc32)cc1,21*,-8,8,-13,.,.,NPY-Y1 antag ct=12;NPY-Y2 ant conf=6
COc1ccc(COc2cc(-c3cccc(OC)c3)nc3ccc(NC(=O)c4ccc(N(C)C)cc4)cc23)cc1,2,-32,43*,-2,-2,2,
O=C(C1CCN(Cc2ccc(OCc3ccccc3)cc2)CC1)N1CCCC1,7,-12,8,6,.,.,
CCOC(=O)CC(NC(=O)C(CC)c1ccccc1)c1ccccc1Cl (stereo not given),13,-4,25*,-3,17,6,
CCCn1c(Nc2ccccc2C)nc2ccccc21,0,-13,4,-10,.,.,
Fc1ccc(C(CNC(=S)NC2CCCCC2)N2CCOCC2)cc1 (stereo not given),.,-10,1,6,.,.,
N=c1n(Cc2ccccc2)c2ccccc2n1CC(O)c1ccccc1 (stereo not given),16,-24,28*,-14,9,16,
Cc1[nH]c2ccccc2c1CCNC(=O)c1ccc2c(c1[N+](=O)[O-])C(=O)c1ccccc1C2=O,-5,27,-20,22,.,.,
Cc1ccc(-n2cc(CNCCCn3ccnc3C)c(-c3ccc(F)cc3)n2)cc1,.,-20,28*,-33,25*,35*,
SMILES,NPY Y2 blocker,NPY-Y1 PAM-ag,NPY Y1 blocker,NPY2 pot ag,NPY1 antag conf,NPY-Y2 antag ct,others
COCCNC(=S)NNC(=O)c1ccc(-n2cnnn2)cc1,.,-2,4,-8,.,.,
COc1ccccc1NC(=O)/C=C/c1ccc2c(c1)OCO2,.,-9,15,-26,.,.,
Cc1ccc(CSc2nnc(-c3cccc(S(=O)(=O)N4CCOCC4)c3)n2CC(C)C)cc1,18*,-24,7,3,.,.,NPY-Y1 antag ct=10;NPY-Y2 ant conf=6
CCN1/C(=C2\OC(=S)N(C)C2=O)C=Cc2ccccc21,.,5,-4,-6,.,.,
CCOC(=O)c1c(C)[nH]c(C2=NNC(=Nc3cccc(Cl)c3)SC2)c1C,3,-4,-3,-11,.,.,
Cc1ccc(-c2cc(C(=O)NCc3ccc4c(c3)OCO4)no2)cc1,18*,-41,17,-12,.,.,NPY-Y1 antag ct=14;NPY-Y2 ant conf=10
CCC(Sc1ncnc2sc(C)c(C)c12)C(=O)OC (stereo not given),6,4,26*,-19,9,10,
CN(C)c1cc[n+](CC(=O)c2ccc(-c3ccccc3)cc2)cc1,.,6,6,9,.,.,
CCOC(=O)c1c(-c2ccccc2)oc2cc(CN(C)C)c(O)c(CN(C)C)c12,3,-30,10,-5,.,.,
Cc1cccc(CN2CCN(Cc3cccc(-n4cccn4)c3)CC2CCO)n1 (stereo not given),.,-9,2,-9,.,.,
N#CC(/C(=N/S(=O)(=O)c1cccs1)c1ccccc1)c1nc2ccccc2[nH]1 (stereo not given),2,-16,23*,-23,21*,26*,
COc1ccc(-n2cc(CNCCCn3ccnc3)c(-c3cccc(F)c3)n2)cc1,.,-19,22*,-16,11,16,
OCCC1CN(Cc2cccc3nccnc23)CCN1Cc1ccc(F)cc1 (stereo not given),.,6,.,12,.,.,
COCCn1c(N)c(Sc2ccccc2[N+](=O)[O-])c(=O)[nH]c1=O,.,1,.,-9,.,.,
COC(=O)c1c(NC(=O)C2COc3ccccc3O2)sc2c1CCN(Cc1ccccc1)C2 (stereo not given),15,-17,22*,-28,31*,24*,
Cc1c(C)n(Cc2ccccc2)c2ccc(C(=O)OCCCN(C)C)cc12,.,-5,22*,-14,29*,37*,
Cc1ccc(-c2nc3ncccc3o2)cc1NC(=O)COc1ccccc1,21*,-23,3,2,.,.,NPY-Y1 antag ct=8;NPY-Y2 ant conf=5
COc1ccc(N(C)S(=O)(=O)c2cccc(C(=O)NC3CCCCC3C)c2)cc1 (stereo not given),.,33,24*,-7,15,11,
